Experimental data from ChEMBL document CHEMBL3046448, “Design and syntheses of novel phthalazin-1(2H)-one derivatives as acetohydroxyacid synthase inhibitors” (J Agric Food Chem, 2006).

Experiments:
[1] = test system: Chenopodium album; experiment: Herbicidal activity against Chenopodium album assessed as growth inhibition at 150 g ai/ha applied as post-emergence treatment under green house conditions measured 15 days post compound treatment; assay type: functional; conditions: 360 h, read-out: GI
Outline: (§1)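 Post-emergence spray on pot-grown dicot weeds at the two-leaf stage in a greenhouse. Clay soil: pH 6.5, 1.6% organic matter, 37.3% clay, CEC 12.1 cmol/kg. Formulation: 100 g/L DMF/TW-80 emulsified concentrate, water-diluted to 150 g ai/ha. Untreated and DMF solvent controls. Visual inhibition rating at 15 days: ++ >80%, + 50-80%, − <50%.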

[2] = test system: Amaranthus retroflexus; experiment: Herbicidal activity against Amaranthus retroflexus assessed as growth inhibition at 150 g ai/ha applied as post-emergence treatment under green house conditions measured 15 days post compound treatment; assay type: functional; conditions: 360 h, read-out: GI; outline: as §1
[3] = test system: Brassica juncea; experiment: Herbicidal activity against Brassica juncea assessed as growth inhibition at 150 g ai/ha applied as post-emergence treatment under green house conditions measured 15 days post compound treatment; assay type: functional; conditions: 360 h, read-out: GI; outline: as §1
[4] = test system: Setaria viridis; experiment: Herbicidal activity against Setaria viridis (green foxtail) assessed as growth inhibition at 150 g ai/ha applied as post-emergence treatment under green house conditions measured 15 days post compound treatment; assay type: functional; conditions: 360 h, read-out: GI
Outline: (§2)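 Monocot weeds grown in pots in a greenhouse and sprayed post-emergence at the one-leaf stage. Clay soil: pH 6.5, 1.6% organic matter, 37.3% clay, CEC 12.1 cmol/kg. Formulation: 100 g/L emulsified concentrate (DMF, TW-80) diluted with water to 150 g ai/ha. Untreated and DMF controls included. Growth inhibition scored visually after 15 days: ++ >80%, + 50-80%, − <50%.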

[5] = test system: Digitaria sanguinalis; experiment: Herbicidal activity against Digitaria sanguinalis (hairy crabgrass) assessed as growth inhibition at 150 g ai/ha applied as post-emergence treatment under green house conditions measured 15 days post compound treatment; assay type: functional; conditions: 360 h, read-out: GI; outline: as §2
[6] = test system: Amaranthus retroflexus; experiment: Herbicidal activity against Amaranthus retroflexus assessed as growth inhibition at 150 g ai/ha applied as pre-emergence treatment 24 hr after weeds seeds sowing under green house conditions measured 15 days post compound treatment; assay type: functional; conditions: read-out: GI
Outline: (§3)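 Pre-emergence spray applied 24 h after sowing weeds in pots in a greenhouse. Clay soil: pH 6.5, 1.6% organic matter, 37.3% clay, CEC 12.1 cmol/kg. Formulation: 100 g/L emulsified concentrate (DMF solvent, TW-80 emulsifier) diluted with water to 150 g ai/ha. Untreated and DMF-treated controls. Growth inhibition judged visually at 15 days: ++ >80%, + 50-80%, − <50%.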

[7] = test system: Brassica juncea; experiment: Herbicidal activity against Brassica juncea assessed as growth inhibition at 150 g ai/ha applied as pre-emergence treatment 24 hr after weeds seeds sowing under green house conditions measured 15 days post compound treatment; assay type: functional; conditions: read-out: GI; outline: as §3
[8] = test system: Setaria viridis; experiment: Herbicidal activity against Setaria viridis (green foxtail) assessed as growth inhibition at 150 g ai/ha applied as pre-emergence treatment 24 hr after weeds seeds sowing under green house conditions measured 15 days post compound treatment; assay type: functional; conditions: read-out: GI; outline: as §3
[9] = test system: Digitaria sanguinalis; experiment: Herbicidal activity against Digitaria sanguinalis (hairy crabgrass) assessed as growth inhibition at 150 g ai/ha applied as pre-emergence treatment 24 hr after weeds seeds sowing under green house conditions measured 15 days post compound treatment; assay type: functional; conditions: read-out: GI; outline: as §3
[10] = test system: Echinochloa crus-galli; experiment: Herbicidal activity against Echinochloa crus-galli (barnyard grass) assessed as growth inhibition at 150 g ai/ha applied as post-emergence treatment under green house conditions measured 15 days post compound treatment; assay type: functional; conditions: 360 h, read-out: GI; outline: as §2
[11] = test system: Chenopodium album; experiment: Herbicidal activity against Chenopodium album assessed as growth inhibition at 150 g ai/ha applied as pre-emergence treatment 24 hr after weeds seeds sowing under green house conditions measured 15 days post compound treatment; assay type: functional; conditions: read-out: GI; outline: as §3
[12] = test system: Echinochloa crus-galli; experiment: Herbicidal activity against Echinochloa crus-galli (barnyard grass) assessed as growth inhibition at 150 g ai/ha applied as pre-emergence treatment 24 hr after weeds seeds sowing under green house conditions measured 15 days post compound treatment; assay type: functional; conditions: read-out: GI; outline: as §3
[13] = target: T1, Acetolactate synthase, chloroplastic (Arabidopsis thaliana, UniProt P17597); experiment: Inhibition of wild type Arabidopsis thaliana acetohydroxyacid synthase
T1 sequence (P17597 whole entry): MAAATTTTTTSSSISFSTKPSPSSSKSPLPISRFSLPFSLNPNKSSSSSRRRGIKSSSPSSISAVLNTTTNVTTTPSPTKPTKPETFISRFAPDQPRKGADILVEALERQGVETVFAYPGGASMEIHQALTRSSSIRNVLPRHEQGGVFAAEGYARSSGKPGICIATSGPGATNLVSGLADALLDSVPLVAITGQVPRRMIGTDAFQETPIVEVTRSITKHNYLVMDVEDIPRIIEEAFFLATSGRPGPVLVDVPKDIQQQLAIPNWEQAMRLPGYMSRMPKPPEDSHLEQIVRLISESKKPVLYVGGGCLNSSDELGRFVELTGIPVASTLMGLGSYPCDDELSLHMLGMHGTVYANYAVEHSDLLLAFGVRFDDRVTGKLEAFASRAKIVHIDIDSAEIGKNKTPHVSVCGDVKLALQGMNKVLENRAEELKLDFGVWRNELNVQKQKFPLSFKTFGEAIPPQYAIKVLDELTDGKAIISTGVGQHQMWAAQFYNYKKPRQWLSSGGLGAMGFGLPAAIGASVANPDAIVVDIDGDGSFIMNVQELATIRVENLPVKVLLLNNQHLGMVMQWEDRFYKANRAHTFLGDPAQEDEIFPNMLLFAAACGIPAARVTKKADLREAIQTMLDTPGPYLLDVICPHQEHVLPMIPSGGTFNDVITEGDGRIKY

Row | Compound | Ki [13] [µM] | inhibition of growth at 150 g/ha [1] [%] | inhibition of growth at 150 g/ha [2] [%] | inhibition of growth at 150 g/ha [3] [%] | inhibition of growth at 150 g/ha [4] [%] | inhibition of growth at 150 g/ha [5] [%] | inhibition of growth at 150 g/ha [6] [%] | inhibition of growth at 150 g/ha [7] [%] | inhibition of growth at 150 g/ha [8] [%] | inhibition of growth at 150 g/ha [9] [%] | inhibition of growth at 150 g/ha [10] [%] | inhibition of growth at 150 g/ha [11] [%] | inhibition of growth at 150 g/ha [12] [%]
1 | COc1cc(OC)nc(Oc2cccc3c(C)nn(Cc4ccc(C)cc4)c(=O)c23)n1 | 637 | < 50 | < 50 | < 50 | < 50 | < 50 | < 50 | < 50 | < 50 | < 50 | < 50 | < 50 | < 50
2 | COc1cc(OC)nc(Oc2cccc3c(C)nn(Cc4c(F)cccc4F)c(=O)c23)n1 | 634 | < 50 | < 50 | < 50 | < 50 | < 50 | < 50 | < 50 | < 50 | < 50 | < 50 | < 50 | < 50
3 | COc1cc(OC)nc(Oc2cccc3c(C)nn(Cc4cccc(F)c4)c(=O)c23)n1 | 1400 | < 50 | < 50 | < 50 | < 50 | < 50 | < 50 | < 50 | < 50 | < 50 | < 50 | < 50 | < 50
4 | COc1cc(OC)nc(Oc2cccc3c(C)nn(Cc4ccc(F)cc4F)c(=O)c23)n1 | 1040 | < 50 | > 80 | 50 | 50 | < 50 | < 50 | < 50 | < 50 | < 50 | 50 | < 50 | < 50
5 | COc1cc(OC)nc(Oc2cccc3c(C)nn(Cc4ccccc4Cl)c(=O)c23)n1 | 210 | < 50 | < 50 | < 50 | < 50 | < 50 | < 50 | < 50 | < 50 | < 50 | < 50 | < 50 | < 50
6 | COc1cc(OC)nc(Oc2cccc3c(C)nn(CC(=O)OC(C)(C)C)c(=O)c23)n1 | 1560 | < 50 | < 50 | < 50 | < 50 | < 50 | < 50 | < 50 | < 50 | < 50 | < 50 | < 50 | < 50
7 | COc1cc(OC)nc(Oc2cccc3c(C)nn(Cc4ccccc4C)c(=O)c23)n1 | 262 | 50 | > 80 | 50 | 50 | < 50 | < 50 | < 50 | < 50 | < 50 | < 50 | < 50 | < 50

The next lines start with results.

Row | Ki [13] [µM] | Compound | inhibition of growth at 150 g/ha [1] [%] | inhibition of growth at 150 g/ha [2] [%] | inhibition of growth at 150 g/ha [3] [%] | inhibition of growth at 150 g/ha [4] [%] | inhibition of growth at 150 g/ha [5] [%] | inhibition of growth at 150 g/ha [6] [%] | inhibition of growth at 150 g/ha [7] [%] | inhibition of growth at 150 g/ha [8] [%] | inhibition of growth at 150 g/ha [9] [%] | inhibition of growth at 150 g/ha [10] [%] | inhibition of growth at 150 g/ha [11] [%] | inhibition of growth at 150 g/ha [12] [%]
8 | 420 | COc1cc(OC)nc(Oc2cccc3c(C)nn(Cc4ccc(Br)cc4F)c(=O)c23)n1 | < 50 | < 50 | < 50 | < 50 | < 50 | < 50 | < 50 | < 50 | < 50 | < 50 | < 50 | < 50
9 | 310 | COc1cc(OC)nc(Oc2cccc3c(C)nn(Cc4cc(C)ccc4[N+](=O)[O-])c(=O)c23)n1 | 50 | > 80 | 50 | 50 | < 50 | < 50 | < 50 | < 50 | < 50 | 50 | < 50 | < 50
10 | 441 | CCCCn1nc(C)c2cccc(Oc3nc(OC)cc(OC)n3)c2c1=O | > 80 | > 80 | 50 | 50 | < 50 | < 50 | < 50 | < 50 | < 50 | 50 | < 50 | < 50
11 | 203 | COc1cc(OC)nc(Oc2cccc3c(C)nn(Cc4ccc(Cl)cc4)c(=O)c23)n1 | < 50 | < 50 | < 50 | < 50 | < 50 | < 50 | < 50 | < 50 | < 50 | < 50 | < 50 | < 50
